In ChEMBL document CHEMBL1138278, “Aromatic amide derivatives of 5,6-dimethoxy-2,3-dihydro-1H-inden(-1-yl)acetic acid as anti-inflammatory agents free of ulcerogenic liability” (Bioorg Med Chem Lett, 2007):

Columns and labels:
Rattus norvegicus [1] = test: Antiinflammatory activity in Wistar rat assessed as inhibition of carrageenan-induced paw edema at 100 mg/kg, after 1 hr; format: functional
Summary of the method: (§1)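 Male Wistar rats (170 ± 20 g) dosed orally: test agents at 100 mg/kg, reference at 10 mg/kg. One hour later, 0.1 ml of 1% carrageenan injected subplantar into the right hind paw.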

Rattus norvegicus [2] = test: Antiinflammatory activity in Wistar rat assessed as inhibition of carrageenan-induced paw edema at 100 mg/kg, after 2 hrs; format: functional; summary of the method: as §1
Rattus norvegicus [3] = test: Antiinflammatory activity in Wistar rat assessed as inhibition of carrageenan-induced paw edema at 100 mg/kg, after 3 hrs; format: functional; summary of the method: as §1
Rattus norvegicus [4] = test: Antiinflammatory activity in Wistar rat assessed as inhibition of carrageenan-induced paw edema at 100 mg/kg, after 4 hrs; format: functional; summary of the method: as §1
Rattus norvegicus [5] = test: Antiinflammatory activity in Wistar rat assessed as inhibition of carrageenan-induced paw edema at 100 mg/kg, after 6 hrs; format: functional; summary of the method: as §1
Rattus norvegicus [6] = test: Antiinflammatory activity in Wistar rat assessed as inhibition of carrageenan-induced paw edema at 100 mg/kg, after 24 hrs; format: functional; summary of the method: as §1
Mus musculus [7] = test: Analgesic activity in Swiss Albino mouse assessed as number of acetic acid-induced writhing at 100 mg/kg, po after 1 hr relative to control; format: functional
Summary of the method: (§2)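 Mice dosed orally; one hour later injected i.p. with 1% v/v acetic acid at 0.1 ml/10 g. Writhings counted over 15 min, starting five minutes after injection. Means ± SEM, n = 6; p < 0.05 versus control group.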

Mus musculus [8] = test: Analgesic activity in Swiss Albino mouse assessed as inhibition of acetic acid-induced writhing responses at 100 mg/kg, po after 1 hr; format: functional; summary of the method: as §2
Rattus norvegicus [9] = test: Toxicity in 24 hrs fasted Wistar rat assessed as ulcer index at 100 mg/kg, po after 6 hrs; format: organism-based; parameters: dose 100 mg/kg, route oral; settings: in vivo
Summary of the method: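 Male Wistar rats (175 ± 25 g) fasted 24 h and dosed orally. Acute arm: test agents at 100 mg/kg, indomethacin at 30 mg/kg; rats killed after 6 h, stomachs opened along the greater curvature and scored for ulcers. Chronic arm: 14-day dosing, stomachs examined post mortem at the end of the arthritis study. Ulcer index means ± SEM, n = 4.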

Rattus norvegicus [10] = test: Antiarthritic activity against adjuvant-induced arthritis in Wistar rat assessed as inhibition of paw edema at 100 mg/kg, po on day 3; format: functional; settings: 72 h
Summary of the method: (§3)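 Male Wistar rats (160 ± 10 g) dosed orally once daily for 14 days, from the day before injecting 0.1 ml Freund's complete adjuvant into the subplantar surface of the right hind paw. Paw swelling, including the uninjected left paw, and body weight recorded. Means ± SEM, n = 6; p < 0.05 versus control.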

Rattus norvegicus [11] = test: Antiarthritic activity against adjuvant-induced arthritis in Wistar rat assessed as inhibition of paw edema at 100 mg/kg, po on day 8; format: functional; settings: 192 h; summary of the method: as §3
Rattus norvegicus [12] = test: Antiarthritic activity against adjuvant-induced arthritis in Wistar rat assessed as inhibition of paw edema at 100 mg/kg, po on day 13; format: functional; settings: 312 h; summary of the method: as §3
Rattus norvegicus [13] = test: Antiarthritic activity against adjuvant-induced arthritis in Wistar rat assessed as weight change at 100 mg/kg, po; format: functional; summary of the method: as §3
Rattus norvegicus [14] = test: Antipyretic activity against LPS-induced pyresis in Wistar rat assessed as change in rectal temperature at 100 mg/kg, po after 1 hr; format: functional
Summary of the method: (§4)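 Male Wistar rats (170 ± 20 g) dosed orally: test agents at 100 mg/kg, indomethacin and aspirin at 10 mg/kg and 100 mg/kg. Half an hour later, LPS in apyrogenic saline given at 100 µg/kg i.p. Rectal temperature taken by telethermometer probe immediately before LPS and hourly from 1 to 7 h after. Change in temperature reported; means ± SEM, n = 6.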

Rattus norvegicus [15] = test: Antipyretic activity against LPS-induced pyresis in Wistar rat assessed as change in rectal temperature at 100 mg/kg, po after 2 hrs; format: functional; summary of the method: as §4
Rattus norvegicus [16] = test: Antipyretic activity against LPS-induced pyresis in Wistar rat assessed as change in rectal temperature at 100 mg/kg, po after 3 hrs; format: functional; summary of the method: as §4
Rattus norvegicus [17] = test: Antipyretic activity against LPS-induced pyresis in Wistar rat assessed as change in rectal temperature at 100 mg/kg, po after 4 hrs; format: functional; summary of the method: as §4
Rattus norvegicus [18] = test: Antipyretic activity against LPS-induced pyresis in Wistar rat assessed as change in rectal temperature at 100 mg/kg, po after 5 hrs; format: functional; summary of the method: as §4
Rattus norvegicus [19] = test: Antipyretic activity against LPS-induced pyresis in Wistar rat assessed as change in rectal temperature at 100 mg/kg, po after 6 hrs; format: functional; summary of the method: as §4
Rattus norvegicus [20] = test: Antipyretic activity against LPS-induced pyresis in Wistar rat assessed as change in rectal temperature at 100 mg/kg, po after 7 hrs; format: functional; summary of the method: as §4

SMILES | inhibition in vivo at 100 mg/kg (Rattus norvegicus [1]) | inhibition in vivo at 100 mg/kg (Rattus norvegicus [2]) | inhibition in vivo at 100 mg/kg (Rattus norvegicus [3]) | inhibition in vivo at 100 mg/kg (Rattus norvegicus [4]) | inhibition in vivo at 100 mg/kg (Rattus norvegicus [5]) | inhibition in vivo at 100 mg/kg (Rattus norvegicus [6]) | Activity (Mus musculus [7]) | inhibition in vivo at 100 mg/kg (Mus musculus [8]) | UI (Rattus norvegicus [9]) | inhibition in vivo at 100 mg/kg (Rattus norvegicus [10]) | inhibition in vivo at 100 mg/kg (Rattus norvegicus [11]) | inhibition in vivo at 100 mg/kg (Rattus norvegicus [12]) | Activity (Rattus norvegicus [13]) | Activity (Rattus norvegicus [14]) | Activity (Rattus norvegicus [15]) | Activity (Rattus norvegicus [16]) | Activity (Rattus norvegicus [17]) | Activity (Rattus norvegicus [18]) | Activity (Rattus norvegicus [19]) | Activity (Rattus norvegicus [20])
COc1cc2c(cc1OC)C(CC(=O)Nc1ccc(C)cc1)CC2 (centres undefined) | 34.4% | 26% | 34.8% | 32.8% | 37% | 30% | 20.33 | 41.4% | 0 | – | – | – | – | – | – | – | – | – | – | –
COc1cc2c(cc1OC)C(CC(=O)Nc1ccc([N+](=O)[O-])cc1)CC2 (centres undefined) | 37.5% | 36% | 37.7% | 37.5% | 37% | 43.3% | 15.33 | 55.8% | 0 | 27.2% | 17.7% | 10.8% | 4.01 g | – | – | – | – | – | – | –
COc1cc2c(cc1OC)C(CC(=O)Nc1ccc(Br)cc1)CC2 (centres undefined) | 50% | 40% | 43.5% | 40.6% | 46.3% | 66.7% | 21.67 | 37.5% | – | – | – | – | – | – | – | – | – | – | – | –
COc1cc2c(cc1OC)C(CC(=O)Nc1ccncc1)CC2 (centres undefined) | 42.2% | 44% | 42% | 45.3% | 46.3% | 46.7% | 13.83 | 60.1% | – | 17% | 11.1% | 19.7% | 4.25 g | -0.11 °C | -2.23 °C | -0.87 °C | 0.13 °C | 0.35 °C | 0.74 °C | 0.42 °C
